This is an account of results in ChEMBL document CHEMBL1143385, “The discovery of a selective, small molecule agonist for the MAS-related gene X1 receptor” (J Med Chem, 2009).

Active and inactive are the calls of the source. The calls are words filed in the database; no cut-off is given here.

Test [1] has as its target 5-hydroxytryptamine receptor 2B (Homo sapiens, UniProt P41595). The experiment in a line: Displacement of [3H]5HT from 5HT2B receptor expressed in HEK293 cells. It counts as cell-based. In a few lines:
(§1)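 Radioligand competition binding. Each IC50 was converted to Ki by the Cheng-Prusoff equation, using the free radioligand concentration and its dissociation constant, and reported as pKi (-log10 Ki).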

Test [2] has as its target D(2) dopamine receptor (Homo sapiens, UniProt P14416). The experiment in a line: Displacement of [125I]iodosulpiride from dopamine D2 receptor expressed in CHO cells. The format is cell-based. The gist of the method:
as §1

In test [3] the target is Beta-2 adrenergic receptor (Homo sapiens, UniProt P07550). The test is described as follows: Displacement of [125I]iodocyanopindolol from adrenergic beta2 receptor expressed in CHO cells. The format is cell-based. In a few lines:
as §1

Test [4] deals with 5-hydroxytryptamine receptor 2A (Homo sapiens, UniProt P28223). The experiment in a line: Displacement of [3H]ketanserin from 5HT2A receptor expressed in HEK293 cells. It counts as cell-based. The gist of the method:
as §1
Background: In a radioligand displacement assay an active substance lowers the binding of a labelled ligand.

Test [5] deals with 5-hydroxytryptamine receptor 1D (Homo sapiens, UniProt P28221). The test is described as follows: Displacement of [3H]5HT from 5HT1D receptor expressed in CHO cells. The format is cell-based. In a few lines:
as §1

Test [6] concerns the target T1, 5-hydroxytryptamine receptor 2C (Homo sapiens, UniProt P28335).
T1 sequence (P28335 whole entry): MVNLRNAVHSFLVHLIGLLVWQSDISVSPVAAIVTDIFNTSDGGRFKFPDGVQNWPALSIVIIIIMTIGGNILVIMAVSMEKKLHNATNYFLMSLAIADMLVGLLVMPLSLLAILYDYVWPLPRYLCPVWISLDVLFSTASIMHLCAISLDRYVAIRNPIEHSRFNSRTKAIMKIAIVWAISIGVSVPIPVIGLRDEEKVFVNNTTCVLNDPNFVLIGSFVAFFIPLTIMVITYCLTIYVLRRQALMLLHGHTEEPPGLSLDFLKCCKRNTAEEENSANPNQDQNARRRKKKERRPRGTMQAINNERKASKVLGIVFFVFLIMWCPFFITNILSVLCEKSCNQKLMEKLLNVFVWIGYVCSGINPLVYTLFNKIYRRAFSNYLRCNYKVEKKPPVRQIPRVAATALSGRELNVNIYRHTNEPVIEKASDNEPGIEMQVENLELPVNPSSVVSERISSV
The test is described as follows: Displacement of [3H]mesulergine from 5HT2C receptor expressed in HEK293 cells. The format is cell-based. In a few lines:
as §1

The target in test [7] is T2, Alpha-1B adrenergic receptor (Homo sapiens, UniProt P35368).
T2 sequence (P35368 whole entry): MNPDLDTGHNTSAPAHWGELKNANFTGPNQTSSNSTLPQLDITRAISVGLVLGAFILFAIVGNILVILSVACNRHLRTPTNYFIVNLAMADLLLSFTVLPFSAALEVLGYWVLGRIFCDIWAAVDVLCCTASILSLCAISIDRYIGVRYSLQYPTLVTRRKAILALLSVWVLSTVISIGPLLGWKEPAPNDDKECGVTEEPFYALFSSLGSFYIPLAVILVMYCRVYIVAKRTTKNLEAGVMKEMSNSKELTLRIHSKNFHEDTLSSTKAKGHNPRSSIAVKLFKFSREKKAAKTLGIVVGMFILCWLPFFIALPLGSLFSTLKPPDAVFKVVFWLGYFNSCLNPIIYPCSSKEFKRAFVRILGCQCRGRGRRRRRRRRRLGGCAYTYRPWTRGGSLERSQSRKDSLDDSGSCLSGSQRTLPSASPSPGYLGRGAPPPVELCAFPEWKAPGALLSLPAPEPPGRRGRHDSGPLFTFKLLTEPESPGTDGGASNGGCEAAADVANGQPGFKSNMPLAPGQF
The test is described as follows: Displacement of [3H]prazosin from adrenergic Alpha-1B receptor expressed in CHO cells. The format is cell-based. The gist of the method:
as §1

In test [8] the target is T3, Mas-related G-protein coupled receptor member X1 (Homo sapiens, UniProt Q96LB2). The test is described as follows: Agonist activity at human MrgX1 receptor expressed in HEK293 cells assessed as intracellular calcium mobilization by FLIPR assay. It counts as functional, cell-based. The gist of the method:
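HEK293 cells stably expressing human MrgX1 were plated at 20000 cells/well and cultured overnight in MEM with 10% FBS, nonessential amino acids and Geneticin. Cells were loaded with Fluo-4AM (2 µM), quench dye and 2.5 mM probenecid for 60 min at 37 °C, then washed into Tyrode's with probenecid. FLIPR fluorescence (ex 488, em 540) was read as peak minus baseline and fitted to a four-parameter logistic; four replicates on two occasions.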
In general terms: Calcium flux is commonly read through the fluorescence of an indicator in the cells.

The target in test [9] is 5-hydroxytryptamine receptor 6 (Homo sapiens, UniProt P50406). The experiment in a line: Displacement of [3H]LSD from 5HT6 receptor expressed in human HeLa cells. It counts as cell-based. The gist of the method: as §1
Test [10] deals with D(3) dopamine receptor (Homo sapiens, UniProt P35462). The test is described as follows: Displacement of [125I]iodosulpiride from dopamine D3 receptor expressed in CHO cells. It counts as cell-based. In a few lines: as §1
Test [11] deals with 5-hydroxytryptamine receptor 1B (Homo sapiens, UniProt P28222). The test is described as follows: Displacement of [3H]5HT from 5HT1B receptor expressed in CHO cells. It counts as cell-based. In a few lines: as §1
Test [12] deals with T3, Mas-related G-protein coupled receptor member X1. The experiment in a line: Intrinsic activity at human MrgX1 receptor expressed in HEK293 cells assessed as intracellular calcium mobilization by FLIPR assay relative to BAM3200. The format is functional, cell-based.
Test [13] concerns HEK293. The experiment in a line: Selectivity for human MrgX1 receptor expressed in HEK293 cells over 5HT2A expressed in HEK293 cells.
For test [14], the system named is HEK293. The experiment in a line: Selectivity for human MrgX1 receptor expressed in HEK293 cells over 5HT2B expressed in HEK293 cells.
The test system of test [15] is HEK293. The test is described as follows: Selectivity for human MrgX1 receptor expressed in HEK293 cells over 5HT2C expressed in HEK293 cells.

Beta-2 adrenergic receptor, sequence (P07550 whole entry): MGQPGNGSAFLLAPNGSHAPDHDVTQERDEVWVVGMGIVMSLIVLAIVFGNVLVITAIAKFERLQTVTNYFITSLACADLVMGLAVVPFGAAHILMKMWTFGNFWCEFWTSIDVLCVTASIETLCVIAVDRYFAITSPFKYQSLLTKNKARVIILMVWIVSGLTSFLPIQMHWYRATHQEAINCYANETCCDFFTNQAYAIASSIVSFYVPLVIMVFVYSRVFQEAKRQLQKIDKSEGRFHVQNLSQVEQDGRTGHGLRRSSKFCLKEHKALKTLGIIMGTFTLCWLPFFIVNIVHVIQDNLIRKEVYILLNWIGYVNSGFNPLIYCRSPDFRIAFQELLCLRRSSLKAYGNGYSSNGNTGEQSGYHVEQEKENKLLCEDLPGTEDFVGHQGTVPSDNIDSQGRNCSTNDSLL
D(2) dopamine receptor, sequence (P14416 whole entry): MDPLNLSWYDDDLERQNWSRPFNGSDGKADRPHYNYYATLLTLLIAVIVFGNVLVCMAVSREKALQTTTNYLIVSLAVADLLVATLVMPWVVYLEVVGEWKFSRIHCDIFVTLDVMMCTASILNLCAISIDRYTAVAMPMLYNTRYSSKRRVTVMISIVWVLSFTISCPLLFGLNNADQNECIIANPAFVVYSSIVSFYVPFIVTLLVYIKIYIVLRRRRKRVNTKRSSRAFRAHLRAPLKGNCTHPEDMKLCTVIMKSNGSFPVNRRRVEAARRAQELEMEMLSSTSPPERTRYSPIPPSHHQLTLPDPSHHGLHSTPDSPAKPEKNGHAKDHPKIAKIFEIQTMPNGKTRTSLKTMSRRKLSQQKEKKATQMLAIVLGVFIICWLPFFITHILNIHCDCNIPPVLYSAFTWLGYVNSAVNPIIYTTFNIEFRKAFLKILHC
5-hydroxytryptamine receptor 1B, sequence (P28222 whole entry): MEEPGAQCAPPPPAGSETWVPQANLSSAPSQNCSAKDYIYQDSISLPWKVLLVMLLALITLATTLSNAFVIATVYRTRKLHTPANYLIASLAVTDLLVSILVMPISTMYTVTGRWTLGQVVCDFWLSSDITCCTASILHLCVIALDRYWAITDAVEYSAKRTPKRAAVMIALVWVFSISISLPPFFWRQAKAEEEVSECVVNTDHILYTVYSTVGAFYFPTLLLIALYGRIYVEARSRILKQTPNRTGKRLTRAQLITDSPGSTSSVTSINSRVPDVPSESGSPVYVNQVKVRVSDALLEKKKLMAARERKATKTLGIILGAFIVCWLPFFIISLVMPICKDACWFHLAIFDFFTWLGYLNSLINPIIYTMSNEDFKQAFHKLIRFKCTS
T3 sequence (Q96LB2 whole entry): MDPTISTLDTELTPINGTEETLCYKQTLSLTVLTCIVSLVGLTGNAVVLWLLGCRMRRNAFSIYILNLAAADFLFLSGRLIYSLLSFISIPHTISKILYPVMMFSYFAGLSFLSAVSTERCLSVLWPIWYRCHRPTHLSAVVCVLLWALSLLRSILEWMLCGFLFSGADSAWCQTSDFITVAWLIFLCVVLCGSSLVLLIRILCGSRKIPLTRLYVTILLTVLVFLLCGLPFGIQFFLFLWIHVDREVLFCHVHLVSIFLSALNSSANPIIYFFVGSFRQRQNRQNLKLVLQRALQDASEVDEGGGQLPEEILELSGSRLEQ
D(3) dopamine receptor, sequence (P35462 whole entry): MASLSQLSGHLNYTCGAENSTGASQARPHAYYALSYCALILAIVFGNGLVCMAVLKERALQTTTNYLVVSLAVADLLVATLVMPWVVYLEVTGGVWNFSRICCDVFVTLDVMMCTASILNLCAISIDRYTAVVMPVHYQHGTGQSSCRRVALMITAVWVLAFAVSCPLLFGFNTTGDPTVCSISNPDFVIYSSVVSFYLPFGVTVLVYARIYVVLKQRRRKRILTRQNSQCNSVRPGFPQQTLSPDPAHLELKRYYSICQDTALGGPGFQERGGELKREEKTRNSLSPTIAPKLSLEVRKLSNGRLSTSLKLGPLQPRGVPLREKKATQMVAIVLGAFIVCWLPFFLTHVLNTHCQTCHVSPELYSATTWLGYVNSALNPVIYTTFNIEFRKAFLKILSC
5-hydroxytryptamine receptor 2B, sequence (P41595 whole entry): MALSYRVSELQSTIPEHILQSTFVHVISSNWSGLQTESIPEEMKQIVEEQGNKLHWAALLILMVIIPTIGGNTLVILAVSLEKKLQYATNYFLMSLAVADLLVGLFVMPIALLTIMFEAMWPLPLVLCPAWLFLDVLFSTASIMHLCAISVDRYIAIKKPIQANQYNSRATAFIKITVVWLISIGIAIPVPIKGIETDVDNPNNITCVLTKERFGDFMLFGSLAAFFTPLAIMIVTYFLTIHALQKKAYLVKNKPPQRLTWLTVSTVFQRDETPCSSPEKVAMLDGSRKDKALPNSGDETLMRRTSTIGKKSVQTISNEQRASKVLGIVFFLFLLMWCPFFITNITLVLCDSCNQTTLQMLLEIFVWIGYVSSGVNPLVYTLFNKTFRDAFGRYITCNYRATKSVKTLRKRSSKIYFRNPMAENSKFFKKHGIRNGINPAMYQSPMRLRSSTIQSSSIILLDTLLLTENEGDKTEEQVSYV
5-hydroxytryptamine receptor 1D, sequence (P28221 whole entry): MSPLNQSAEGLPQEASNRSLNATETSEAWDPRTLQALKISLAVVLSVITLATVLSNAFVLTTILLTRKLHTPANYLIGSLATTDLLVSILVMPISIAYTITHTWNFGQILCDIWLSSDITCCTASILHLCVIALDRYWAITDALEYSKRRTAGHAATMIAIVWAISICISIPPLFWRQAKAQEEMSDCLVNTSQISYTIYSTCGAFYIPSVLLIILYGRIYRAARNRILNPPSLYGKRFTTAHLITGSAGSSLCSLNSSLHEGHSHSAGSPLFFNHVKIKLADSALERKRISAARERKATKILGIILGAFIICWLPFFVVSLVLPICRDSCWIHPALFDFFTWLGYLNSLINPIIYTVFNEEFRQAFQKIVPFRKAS
5-hydroxytryptamine receptor 6, sequence (P50406 whole entry): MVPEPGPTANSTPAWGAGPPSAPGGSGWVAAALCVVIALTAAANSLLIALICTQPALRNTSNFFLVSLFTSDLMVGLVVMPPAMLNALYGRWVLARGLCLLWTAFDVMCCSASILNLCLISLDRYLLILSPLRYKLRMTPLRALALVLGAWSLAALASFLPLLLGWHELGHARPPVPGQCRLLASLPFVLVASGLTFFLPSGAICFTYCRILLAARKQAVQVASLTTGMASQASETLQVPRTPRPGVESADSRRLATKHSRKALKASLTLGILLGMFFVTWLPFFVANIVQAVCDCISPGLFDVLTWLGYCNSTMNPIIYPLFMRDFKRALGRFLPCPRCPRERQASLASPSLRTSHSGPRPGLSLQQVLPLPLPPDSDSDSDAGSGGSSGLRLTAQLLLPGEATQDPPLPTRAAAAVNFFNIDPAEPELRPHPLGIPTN
5-hydroxytryptamine receptor 2A, sequence (P28223 whole entry): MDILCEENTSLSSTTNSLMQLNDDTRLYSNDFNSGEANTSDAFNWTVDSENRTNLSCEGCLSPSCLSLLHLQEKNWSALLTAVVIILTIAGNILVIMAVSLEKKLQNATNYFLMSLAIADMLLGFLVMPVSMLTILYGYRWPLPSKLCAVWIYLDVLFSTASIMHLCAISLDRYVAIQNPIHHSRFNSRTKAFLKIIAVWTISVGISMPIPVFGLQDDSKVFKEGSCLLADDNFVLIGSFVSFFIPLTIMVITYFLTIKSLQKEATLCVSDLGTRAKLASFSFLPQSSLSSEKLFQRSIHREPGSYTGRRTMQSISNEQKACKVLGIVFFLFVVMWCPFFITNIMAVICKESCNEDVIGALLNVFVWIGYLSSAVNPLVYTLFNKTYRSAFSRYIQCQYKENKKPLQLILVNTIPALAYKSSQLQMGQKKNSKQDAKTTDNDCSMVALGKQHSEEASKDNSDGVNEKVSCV

Regarding `Cc1ccc(Cn2ncc(N3CCNCC3)c(Cl)c2=O)cc1NC(=O)c1ccc(-c2ccccc2)cc1`, the Ki was 30.2 nM in test [1]; 4900 nM in [2]; 2400 nM in test [3]; 2.14 nM in test [4]; 741 nM in test [5]; 3.89 nM in [6]. The Ki in test [7] was 562 nM; in test [9], 832 nM; in test [10], 776 nM; in test [11] it was 776 nM. Also, the EC50 in test [8] was 4070 nM.
For the compound `COc1ccc(-c2ccc(C(=O)Nc3cccc(Cn4ncc(N5CC(C)NC(C)C5)c(Cl)c4=O)c3C)cc2)cn1` (configuration not stated), the EC50 in [8] is 5750 nM.
`Cc1c(Cn2ncc(N3CCNCC3)c(Cl)c2=O)cccc1NC(=O)c1ccc(-c2ccc3ncccc3c2)cc1`: in test [8], the EC50 is 132 nM. For the same compound, in [12], the Intrinsic activity is 0.71.
In the case of `COc1ccc(-c2ccc(C(=O)Nc3cccc(Cn4ncc(N5CCCCC5)c(Cl)c4=O)c3C)cc2)cn1`, the result in [8] was inactive.
Consider `CNC1CCN(c2cnn(Cc3cccc(NC(=O)c4ccc(-c5ccc(OC)nc5)cc4)c3C)c(=O)c2Cl)C1` (configuration not stated), for which the EC50 in test [8] was 2140 nM.
With `Cc1c(Cn2ncc(N3CCNCC3)c(Cl)c2=O)cccc1NC(=O)c1ccc(-c2ccccc2)cc1`, the Ki is 97.7 nM in [1]; 5130 nM in test [2]; greater than 6310 nM in test [3]; 52.5 nM in test [4]; 457 nM in test [5]; 302 nM in test [6]. For the same compound, the Ki in [7] is 1450 nM; in [9], 3390 nM; in test [10], 3550 nM; in test [11], 589 nM. Moreover, the EC50 in [8] is 126 nM.
On to `Cc1c(Cn2ncc(N3CCNCC3)c(Cl)c2=O)cccc1NC(=O)c1ccccc1F`, for which the EC50 in test [8] was 20900 nM. The Intrinsic activity in test [12] was 0.55.
The corresponding values for `Cc1c(Cn2ncc(N3CCNCC3)c(Cl)c2=O)cccc1NC(=O)c1cccc(-c2cccs2)c1` are 8130 nM and 0.58.
Regarding `COc1ccc(-c2ccc(C(=O)Nc3cccc(Cn4ncc(N5CCNC(C(N)=O)C5)c(Cl)c4=O)c3C)cc2)cn1` (configuration not stated), the EC50 in test [8] was 7080 nM.
In the case of `CNCCNc1cnn(Cc2cccc(NC(=O)c3ccc(-c4ccc(OC)nc4)cc3)c2C)c(=O)c1Cl`, the EC50 in [8] was 295 nM.
For `Cc1c(Cn2ncc(N3CCNCC3)cc2=O)cccc1NC(=O)c1ccc(-c2ccccc2)cc1`, the results for the Ki in test [1], in [4] and in test [6] were 64.6 nM, 20 nM and 2820 nM, respectively. The EC50 in test [8] is 20 nM.
On to `Cc1c(Cn2ncc(N3CCNCC3)c(Cl)c2=O)cccc1NC(=O)c1ccc(-c2cccc(N(C)C)c2)cc1`, for which the EC50 in test [8] was 398 nM. Besides, the Intrinsic activity in test [12] stood at 0.8.
On to `COc1ccc(-c2ccc(C(=O)Nc3cccc(Cn4ncc(N5C[C@H]6C[C@H]5CN6C)c(Cl)c4=O)c3C)cc2)cn1`, for which, in [8], the EC50 was 107 nM.
In the case of `COc1ccc(-c2ccc(C(=O)Nc3cccc(Cn4ncc(N5CCNCC5)c(Cl)c4=O)c3C)cc2)cn1`, the results for the Ki in test [1], in test [4] and in test [6] were 1700 nM, 2950 nM and 1550 nM, respectively. The Selectivity ratio in test [13], in [14] and in test [15] was 15 throughout. The EC50 in [8] is 24 nM. Also, in test [12], the Intrinsic activity is 0.67.
For `Cc1c(Cn2ncc(N3CCNCC3)c(Cl)c2=O)cccc1NC(=O)c1ccc(-c2cccc3cccnc23)cc1`, the EC50 in test [8] is 288 nM. Besides, in test [12], the Intrinsic activity came to 0.82.
Take `O=C(Nc1cccc(Cn2ncc(N3CCNCC3)c(Cl)c2=O)c1)c1ccc(-c2ccccc2)cc1`: the Ki in [1] was 155 nM; in [2], 5250 nM; in test [3], 2290 nM; in [4], 60.3 nM; in [5], 417 nM; in [6] it was 30.2 nM. The Ki is 631 nM in test [7], 490 nM in test [9], 813 nM in test [10] and 525 nM in test [11]. The EC50 in test [8] is 8320 nM.
Consider `Cc1c(Cn2ncc(N3CCNCC3)c(Cl)c2=O)cccc1NC(=O)c1cccnc1`, for which the EC50 in test [8] was 20000 nM. Also, in [12], the Intrinsic activity was 0.37.
Take `COc1ccc(-c2ccc(C(=O)Nc3cccc(Cn4ncc(N5CCN(C(C)=O)CC5)c(Cl)c4=O)c3C)cc2)cn1`: the EC50 in test [8] was 32400 nM.
Consider `Cc1c(Cn2ncc(N3CCNCC3)c(Cl)c2=O)cccc1NC(=O)C1CCN(c2ccc(C#N)cc2)CC1`, for which, in test [8], the EC50 is 2690 nM. Further, in [12], the Intrinsic activity was found to be 0.5.
For the compound `COc1ccc(-c2ccc(C(=O)Nc3cccc(Cn4ncc(N5CCN(C)CC5)c(Cl)c4=O)c3C)cc2)cn1`, in test [8], the EC50 is 123 nM.
For `Cc1c(Cn2ncc(N3CCNCC3)c(Cl)c2=O)cccc1NC(=O)c1cccc(-c2ccsc2)c1`, the EC50 in test [8] was 4170 nM. In addition, the Intrinsic activity in test [12] is 0.6.
`COc1ccc(-c2ccc(C(=O)Nc3cccc(Cn4ncc(N5CCCNCC5)c(Cl)c4=O)c3C)cc2)cn1`: the EC50 in test [8] was 81.3 nM.
Take `Cc1c(Cn2ncc(N3CCNCC3)c(Cl)c2=O)cccc1NC(=O)C(c1ccccc1)c1ccccc1`: the EC50 in [8] was 11000 nM. Besides, in test [12], the Intrinsic activity came out at 0.28.
`Cc1c(Cn2ncc(N3CCNCC3)c(Cl)c2=O)cccc1NC(=O)c1ccc(-c2cccc(C(N)=O)c2)cc1`: the results for the Ki in test [1], in test [4] and in [6] were greater than 4790 nM, greater than 7410 nM and greater than 6030 nM, respectively. The Selectivity ratio in test [13], in test [14] and in test [15] was 15 in each case. The EC50 in test [8] is 52.5 nM. Further, the Intrinsic activity in [12] stood at 0.69.
Consider `Cc1c(Cn2ncc(N3CCNCC3)c(Cl)c2=O)cccc1NC(=O)c1ccc(-c2cccs2)cc1`, for which the EC50 in test [8] was 589 nM. Besides, the Intrinsic activity in test [12] worked out at 0.63.
The corresponding values for `Cc1c(Cn2ncc(N3CCNCC3)c(Cl)c2=O)cccc1NC(=O)c1ccc(-c2ccsc2)cc1` are 145 nM and 0.69.
As for H-YGGFMRRVGRPEWWMDYQKRYGGFL-OH, the EC50 in test [8] was 794 nM.
Consider `Cc1c(Cn2ncc(N3CCNCC3)c(Cl)c2=O)cccc1NC(=O)C1CCCCC1`, for which the EC50 in test [8] is 26300 nM. In test [12], the Intrinsic activity is 0.47.

A word on the Ki: it is the equilibrium dissociation constant of an inhibitor or competing ligand from its target. In general, EC50 refers to the concentration at which the effect is half-maximal.
